pIC50: −log10 of the molar value. Values belong to the molecule of their own block, whether it stands above or below them. The source made the active and inactive calls. No cut-off for these calls is given here.
Legend:
HL-60 = assay: Cytotoxicity against human HL60 cells by XTT assay; type: cell-based
[1] = Cmax in 5XFAD transgenic B6SJLF1/J mouse plasma at 10 mg/kg, ip by LC-MS/MS analysis; type: ADME, organism-based; parameters: dose 10 mg/kg, route intraperitoneal
How it was run: (§1)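 Hemizygous 5XFAD mice aged 11 months received one terminal ip dose of 10 mg/kg in NMP–Tween 80–saline (2.5:5:92.5 v/v/v). […] Extraction by acetonitrile protein precipitation with losartan as internal standard, then LC–MS/MS. Noncompartmental analysis: Cmax and Tmax observed; AUC to 6 h by log–linear trapezoidal rule.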

HeLa S3 = assay: Cytotoxicity against human HeLaS3 cells by XTT assay; type: cell-based
Cytochrome P450 [2] = assay: Drug metabolism in human liver microsomes assessed as CYP450-mediated O-demethylated metabolite formation at 1 uM measured after 60 mins in presence of NADPH generating system by LC-MS/MS analysis; type: ADME; details: 1 h
Mus musculus [3] = assay: Suppression of cognitive dysfunction in 5XFAD transgenic B6SJLF1/J mouse model of Alzheimer's disease assessed as body weight gain at 10 mg/kg, ip administered daily for 5 months measured during compound dosing; type: functional, organism-based
How it was run: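 Male and female hemizygous 5XFAD and WT littermates were dosed from age 3 months with 10 mg/kg ip daily or vehicle (5% DMSO, 5% Tween 80, 90% PBS), n = 13–16. Body weight was followed to study day 150 (8 months). Groups were compared by two-way ANOVA.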

CCRF-CEM = assay: Cytotoxicity against human CCRF-CEM cells by XTT assay; type: cell-based
Mus musculus [4] = assay: Suppression of cognitive dysfunction in 5XFAD transgenic B6SJLF1/J mouse model of Alzheimer's disease assessed as increase in freezing behavior response to 1000 Hz tone conditioned stimulus at 10 mg/kg, ip administered daily for 5 months measured during 120 secs of testing by contextual fear conditioning assay; type: functional, organism-based
How it was run: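 Dosed daily ip at 10 mg/kg (vehicle 5% DMSO/5% Tween 80/90% PBS) from 3 months, n = 13–16, then tested at 8 months. Day 1: 240 s in chamber with two pairings of a 30 s 1000 Hz tone and a 2 s 0.5 mA footshock, at 120 and 180 s. Day 2: contextual test, 300 s in same chamber. Day 3: novel box for 240 s with tone during last 120 s. Read-out: freezing.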

[5] = Tmax in 5XFAD transgenic B6SJLF1/J mouse brain at 10 mg/kg, ip by LC-MS/MS analysis; type: ADME, organism-based; how it was run: as §1
HepG2 = assay: Cytotoxicity against human HepG2 cells by XTT assay; type: cell-based
[6] = Cmax in 5XFAD transgenic B6SJLF1/J mouse brain at 10 mg/kg, ip by LC-MS/MS analysis; type: ADME, organism-based; parameters: dose 10 mg/kg, route intraperitoneal; how it was run: as §1
[7] = Tmax in 5XFAD transgenic B6SJLF1/J mouse plasma at 10 mg/kg, ip by LC-MS/MS analysis; type: ADME, organism-based; how it was run: as §1
[8] = Drug metabolism in mouse liver microsomes assessed as CYP450-mediated O-dealkylation at 1 uM measured after 60 mins in presence of NADPH generating system by LC-MS/MS analysis; type: ADME; details: 1 h
How it was run: (§2)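 Mouse or human liver microsomes at 0.2 mg/mL, compound at 1 μM final. Controls run without cofactors. Quenched at 60 min with cold acetonitrile containing internal standard; read as % remaining.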

[9] = molecular target: Phosphatidylinositol 4-kinase alpha (Homo sapiens) (UniProt P42356); assay: Inhibition of PI4K3alpha (unknown origin)
Sequence of Phosphatidylinositol 4-kinase alpha (Homo sapiens) (P42356 whole entry, looked up): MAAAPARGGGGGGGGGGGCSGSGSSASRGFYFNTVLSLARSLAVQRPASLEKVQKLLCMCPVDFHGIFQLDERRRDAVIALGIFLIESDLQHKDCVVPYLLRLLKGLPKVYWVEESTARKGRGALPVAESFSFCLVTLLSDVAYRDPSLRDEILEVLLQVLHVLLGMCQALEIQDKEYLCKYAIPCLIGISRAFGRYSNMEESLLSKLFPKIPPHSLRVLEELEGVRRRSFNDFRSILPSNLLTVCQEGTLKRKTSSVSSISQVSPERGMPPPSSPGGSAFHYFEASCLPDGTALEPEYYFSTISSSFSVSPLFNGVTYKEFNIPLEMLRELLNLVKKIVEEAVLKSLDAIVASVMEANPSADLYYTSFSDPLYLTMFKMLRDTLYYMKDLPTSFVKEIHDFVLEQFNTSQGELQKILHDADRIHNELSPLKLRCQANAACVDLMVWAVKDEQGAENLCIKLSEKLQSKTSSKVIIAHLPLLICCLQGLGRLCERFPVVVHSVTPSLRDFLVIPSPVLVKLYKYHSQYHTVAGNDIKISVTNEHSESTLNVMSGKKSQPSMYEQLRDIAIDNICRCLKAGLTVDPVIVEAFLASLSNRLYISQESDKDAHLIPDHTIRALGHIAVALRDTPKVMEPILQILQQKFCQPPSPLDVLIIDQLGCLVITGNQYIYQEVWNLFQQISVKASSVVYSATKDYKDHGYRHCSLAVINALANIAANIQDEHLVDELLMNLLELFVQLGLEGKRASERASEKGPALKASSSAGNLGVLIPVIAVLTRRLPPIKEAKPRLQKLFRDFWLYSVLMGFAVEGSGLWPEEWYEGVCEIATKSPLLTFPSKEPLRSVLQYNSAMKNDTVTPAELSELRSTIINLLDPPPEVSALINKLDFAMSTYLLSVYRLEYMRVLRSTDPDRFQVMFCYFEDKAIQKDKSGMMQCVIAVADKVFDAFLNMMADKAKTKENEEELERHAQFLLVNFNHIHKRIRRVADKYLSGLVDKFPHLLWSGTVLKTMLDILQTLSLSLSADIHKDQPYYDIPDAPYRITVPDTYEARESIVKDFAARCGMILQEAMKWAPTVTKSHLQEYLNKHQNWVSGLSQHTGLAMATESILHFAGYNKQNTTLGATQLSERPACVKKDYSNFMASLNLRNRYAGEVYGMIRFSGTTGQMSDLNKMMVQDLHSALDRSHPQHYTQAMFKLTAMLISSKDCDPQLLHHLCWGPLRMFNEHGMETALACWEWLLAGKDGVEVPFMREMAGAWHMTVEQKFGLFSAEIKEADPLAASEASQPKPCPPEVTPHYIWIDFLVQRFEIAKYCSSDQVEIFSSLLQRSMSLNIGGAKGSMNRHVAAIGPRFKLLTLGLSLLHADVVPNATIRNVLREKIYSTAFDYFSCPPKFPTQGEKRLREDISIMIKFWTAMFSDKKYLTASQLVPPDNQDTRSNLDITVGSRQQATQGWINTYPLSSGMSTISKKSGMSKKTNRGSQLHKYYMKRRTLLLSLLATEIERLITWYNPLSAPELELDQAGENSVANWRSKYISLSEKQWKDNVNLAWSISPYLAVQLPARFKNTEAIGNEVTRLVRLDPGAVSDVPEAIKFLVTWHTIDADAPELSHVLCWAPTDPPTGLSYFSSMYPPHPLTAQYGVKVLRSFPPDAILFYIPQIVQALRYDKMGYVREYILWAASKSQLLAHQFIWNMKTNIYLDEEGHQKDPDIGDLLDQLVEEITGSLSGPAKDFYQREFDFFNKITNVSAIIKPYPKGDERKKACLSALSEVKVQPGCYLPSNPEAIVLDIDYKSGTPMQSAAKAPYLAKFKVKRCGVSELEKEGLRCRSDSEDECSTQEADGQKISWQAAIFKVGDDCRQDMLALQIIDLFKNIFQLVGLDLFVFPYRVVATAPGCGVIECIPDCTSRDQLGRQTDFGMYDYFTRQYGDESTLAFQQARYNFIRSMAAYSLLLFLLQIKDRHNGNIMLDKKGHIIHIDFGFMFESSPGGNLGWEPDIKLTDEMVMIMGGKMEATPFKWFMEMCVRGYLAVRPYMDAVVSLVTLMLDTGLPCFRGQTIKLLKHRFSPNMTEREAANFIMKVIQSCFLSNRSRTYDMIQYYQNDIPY

[10] = AUClast in 5XFAD transgenic B6SJLF1/J mouse plasma at 10 mg/kg, ip by LC-MS/MS analysis; type: ADME, organism-based; how it was run: as §1
[11] = molecular target: Phosphatidylinositol 4-kinase beta (Homo sapiens, UniProt Q9UBF8); assay: Inhibition of PI4K3beta (unknown origin)
Sequence of Phosphatidylinositol 4-kinase beta (Q9UBF8 whole entry): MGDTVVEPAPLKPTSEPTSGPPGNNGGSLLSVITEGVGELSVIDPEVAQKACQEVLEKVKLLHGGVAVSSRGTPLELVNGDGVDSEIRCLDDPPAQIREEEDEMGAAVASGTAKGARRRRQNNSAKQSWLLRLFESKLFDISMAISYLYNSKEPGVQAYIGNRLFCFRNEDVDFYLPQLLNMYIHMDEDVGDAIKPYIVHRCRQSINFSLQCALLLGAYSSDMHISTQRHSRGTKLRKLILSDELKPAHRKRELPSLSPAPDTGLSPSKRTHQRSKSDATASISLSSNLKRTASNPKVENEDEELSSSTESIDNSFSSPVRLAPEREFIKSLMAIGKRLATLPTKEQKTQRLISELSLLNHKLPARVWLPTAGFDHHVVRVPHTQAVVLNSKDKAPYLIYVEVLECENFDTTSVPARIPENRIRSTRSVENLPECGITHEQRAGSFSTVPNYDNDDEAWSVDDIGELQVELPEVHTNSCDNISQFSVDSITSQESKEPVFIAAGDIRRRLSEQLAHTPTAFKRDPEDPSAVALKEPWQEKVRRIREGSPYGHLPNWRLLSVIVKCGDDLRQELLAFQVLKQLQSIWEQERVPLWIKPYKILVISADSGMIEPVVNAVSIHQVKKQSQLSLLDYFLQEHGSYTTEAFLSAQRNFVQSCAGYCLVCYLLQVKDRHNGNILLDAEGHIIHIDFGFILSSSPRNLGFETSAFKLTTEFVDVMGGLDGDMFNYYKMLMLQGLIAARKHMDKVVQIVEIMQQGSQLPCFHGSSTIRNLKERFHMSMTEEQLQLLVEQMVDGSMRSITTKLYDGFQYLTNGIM

Cytochrome P450 [12] = assay: Drug metabolism in human liver microsomes assessed as CYP450-mediated O-dealkylation at 1 uM measured after 60 mins in presence of NADPH generating system by LC-MS/MS analysis; type: ADME; details: 1 h; how it was run: as §2
[13] = AUClast in 5XFAD transgenic B6SJLF1/J mouse brain at 10 mg/kg, ip by LC-MS/MS analysis; type: ADME, organism-based; how it was run: as §1
[14] = Stability in human liver microsomes assessed as parent compound remaining at 1 uM measured after 60 mins in absence of NADPH by LC-MS/MS analysis; type: ADME, Microsome; details: liver microsomes, read-out: Stability
How it was run: (§3)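 Cofactor-free control for cofactor-independent degradation. Mouse or human liver microsomes at 0.2 mg/mL, 1 μM compound (final), 100 mM potassium phosphate at pH 7.4, no NADPH regenerating system. Adding microsomes started the reaction; run in triplicate. Sampled at 60 min and quenched with three volumes of ice-cold acetonitrile spiked with internal standard.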

[15] = Stability in mouse liver microsomes assessed as parent compound remaining at 1 uM measured after 60 mins in absence of NADPH by LC-MS/MS analysis; type: ADME, Microsome; details: liver microsomes, read-out: Stability; how it was run: as §3
[16] = Stability in mouse liver microsomes assessed as CYP450-mediated metabolism by measuring parent compound remaining at 1 uM measured after 60 mins in presence of NADPH generating system by LC-MS/MS analysis; type: ADME; details: 1 h
How it was run: (§4)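 Liver microsomes from mouse or human, 0.2 mg/mL, with 1 μM compound (final) in 100 mM potassium phosphate at pH 7.4. Adding microsomes started the reaction; triplicates. After 60 min, quenched with 3 volumes of ice-cold acetonitrile containing internal standard.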

Cytochrome P450 [17] = assay: Stability in human liver microsomes assessed as CYP450-mediated metabolism by measuring parent compound remaining at 1 uM measured after 60 mins in presence of NADPH generating system by LC-MS/MS analysis; type: ADME; details: 1 h; how it was run: as §4
[18] = molecular target: T1, Sphingomyelin phosphodiesterase 3 (Homo sapiens, UniProt Q9NY59); assay: Inhibition of human recombinant full-length nSMase expressed in HEK293 cells using sphingomyelin as substrate measured after 1 hr by alkaline phosphatase, choline oxidase and horseradish peroxidase dependent H2O2 detection-coupled amplex reagent based fluorescence assay
T1 sequence (Q9NY59 whole entry): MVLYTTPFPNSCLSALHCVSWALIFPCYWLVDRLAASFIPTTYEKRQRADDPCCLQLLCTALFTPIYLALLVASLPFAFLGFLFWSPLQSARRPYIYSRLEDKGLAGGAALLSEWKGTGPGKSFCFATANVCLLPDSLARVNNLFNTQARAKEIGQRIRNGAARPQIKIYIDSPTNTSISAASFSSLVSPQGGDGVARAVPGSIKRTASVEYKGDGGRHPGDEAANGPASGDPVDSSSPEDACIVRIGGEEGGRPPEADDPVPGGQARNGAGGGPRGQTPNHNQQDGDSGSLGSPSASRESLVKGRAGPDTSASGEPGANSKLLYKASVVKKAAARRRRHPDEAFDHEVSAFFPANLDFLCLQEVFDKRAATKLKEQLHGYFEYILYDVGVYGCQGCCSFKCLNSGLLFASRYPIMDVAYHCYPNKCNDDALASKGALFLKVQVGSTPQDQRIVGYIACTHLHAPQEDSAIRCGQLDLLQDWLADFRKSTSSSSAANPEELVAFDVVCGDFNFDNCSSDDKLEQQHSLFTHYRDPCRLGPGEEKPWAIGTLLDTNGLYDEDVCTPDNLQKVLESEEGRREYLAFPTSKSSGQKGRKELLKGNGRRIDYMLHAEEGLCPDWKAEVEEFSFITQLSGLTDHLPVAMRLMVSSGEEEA

Compound: COc1ccc(-c2c(C)nc3c(N4CC[C@@H](NC(=O)Oc5ccccc5)C4)cc(C)nn23)cc1OC
- Activity (HL-60): Non-Toxic
- Cmax [1]: 7.7 µM
- Activity (HeLa S3): Non-Toxic
- Drug metabolism (Cytochrome P450 [2]): Metabolite_Detected
- Activity (Mus musculus [3]): Active
- Activity (CCRF-CEM): Non-Toxic
- Activity (Mus musculus [4]): Active
- Tmax [5]: 30 min
- Activity (HepG2): Non-Toxic
- Cmax [6]: 3.89 µM
- Tmax [7]: 15 min
- Drug metabolism [8]: Metabolite_Detected
- inhibition [9]: inactive
- AUC(0-t) [10]: 22.1 µM·h
- pIC50 [11]: < 5.00
- Drug metabolism (Cytochrome P450 [12]): Metabolite_Detected
- AUC(0-t) [13]: 13 µM·h

Compound: COc1ccc(-c2c(C)nc3c(N4CC[C@@H](NC(C)=O)C4)cc(C)nn23)cc1OC
- remaining at 1 h, 1 µM [14]: > 95%
- Activity (HL-60): Non-Toxic
- Activity (HeLa S3): Non-Toxic
- Activity (CCRF-CEM): Non-Toxic
- remaining at 1 h, 1 µM [15]: > 95%
- Activity (HepG2): Non-Toxic
- inhibition [9]: inactive
- pIC50 [11]: < 5.00

Compound: COc1ccc(-c2c(C)nc3c(N4CC[C@H](NC(C)=O)C4)cc(C)nn23)cc1OC
- Activity (HL-60): Non-Toxic
- Activity (HeLa S3): Non-Toxic
- Activity (CCRF-CEM): Non-Toxic
- Activity (HepG2): Non-Toxic
- inhibition [9]: inactive
- pIC50 [11]: < 5.00

Compound: COc1ccc(-c2c(C)nc3c(N4CC[C@@H](NC(=O)C(F)(F)c5ccccc5)C4)cc(C)nn23)cc1OC
- Parent compound remaining [16]: 6%
- remaining at 1 h, 1 µM [14]: > 95%
- Stability (Cytochrome P450 [17]): 20%
- remaining at 1 h, 1 µM [15]: > 95%

Compound: COc1ccc(-c2cnc3c(N4CC[C@@H](NC(C)=O)C4)ccnn23)cc1OC
- Parent compound remaining [16]: 68%
- remaining at 1 h, 1 µM [14]: > 95%
- Stability (Cytochrome P450 [17]): 92%
- remaining at 1 h, 1 µM [15]: > 95%

Compound: COc1ccc(-c2scc3c(N4CC[C@@H](NC(C)=O)C4)nc(C)nc23)cc1OC
- remaining at 1 h, 1 µM [14]: > 95%
- pIC50 [18]: < 4.00
- remaining at 1 h, 1 µM [15]: > 95%

Compound: COc1ccc(-c2c(C)nc3c(NCCNC(C)=O)cc(C)nn23)cc1OC
- Activity (HL-60): Non-Toxic
- pIC50 [18]: < 5.00
- Activity (HeLa S3): Non-Toxic
- Activity (CCRF-CEM): Non-Toxic
- Activity (HepG2): Non-Toxic
- inhibition [9]: inactive

Continued, values first:

- Parent compound remaining [16]: 1%
- remaining at 1 h, 1 µM [14]: > 95%
- Stability (Cytochrome P450 [17]): 58%
- remaining at 1 h, 1 µM [15]: > 95%
Compound: COc1ccc(-c2c(C)nc3c(N4CCCC4)cc(C)nn23)cc1OC

- Parent compound remaining [16]: 104%
- remaining at 1 h, 1 µM [14]: > 95%
- pIC50 [18]: < 4.00
- remaining at 1 h, 1 µM [15]: > 95%
Compound: COc1ccc(-n2c(C)nc3c(N4CC[C@@H](NC(C)=O)C4)nc(C)nc32)cc1OC

- remaining at 1 h, 1 µM [14]: > 95%
- pIC50 [18]: < 4.00
- remaining at 1 h, 1 µM [15]: > 95%
Compound: COc1ccc(-c2c(C)oc3c(N4CC[C@@H](NC(C)=O)C4)cc(C)nc23)cc1OC

- Parent compound remaining [16]: 20%
- remaining at 1 h, 1 µM [14]: > 95%
- Stability (Cytochrome P450 [17]): 43%
- remaining at 1 h, 1 µM [15]: > 95%
Compound: COc1ccc(-c2c(C)nc3c(N4CC[C@@H](NS(=O)(=O)c5ccccc5)C4)cc(C)nn23)cc1OC

- Parent compound remaining [16]: 8%
- remaining at 1 h, 1 µM [14]: > 95%
- Stability (Cytochrome P450 [17]): 11%
- remaining at 1 h, 1 µM [15]: > 95%
Compound: COc1ccc(-c2c(C)nc3c(N4CC[C@@H](SC(C)=O)C4)cc(C)nn23)cc1OC

- Parent compound remaining [16]: 53%
- remaining at 1 h, 1 µM [14]: > 95%
- Stability (Cytochrome P450 [17]): 28%
- remaining at 1 h, 1 µM [15]: > 95%
Compound: COc1ccc(-c2cnc3c(N4CC[C@@H](NC(C)=O)C4)cc(C)nn23)cc1OC

- Parent compound remaining [16]: 15%
- remaining at 1 h, 1 µM [14]: > 95%
- Stability (Cytochrome P450 [17]): 61%
- remaining at 1 h, 1 µM [15]: > 95%
Compound: COc1ccc(-c2c(C)nc3c(N4CC[C@@H](NS(=O)(=O)c5ccc(C(F)(F)F)cc5)C4)cc(C)nn23)cc1OC
